Results taken from ChEMBL document CHEMBL2385035 (J Med Chem, 2013).
Activity calls are given as the source filed them. The rule behind the calls is not given here.

Tests used:
[1] = biological target: T1, Ileal sodium/bile acid cotransporter (Rattus norvegicus, UniProt Q62633); test: Inhibition of rat ASBT expressed in HEK293 cells assessed as inhibition of [3H]-taurocholate uptake after 90 mins by scintillation counting analysis; type: cell-based
T1 sequence (Q62633 whole entry): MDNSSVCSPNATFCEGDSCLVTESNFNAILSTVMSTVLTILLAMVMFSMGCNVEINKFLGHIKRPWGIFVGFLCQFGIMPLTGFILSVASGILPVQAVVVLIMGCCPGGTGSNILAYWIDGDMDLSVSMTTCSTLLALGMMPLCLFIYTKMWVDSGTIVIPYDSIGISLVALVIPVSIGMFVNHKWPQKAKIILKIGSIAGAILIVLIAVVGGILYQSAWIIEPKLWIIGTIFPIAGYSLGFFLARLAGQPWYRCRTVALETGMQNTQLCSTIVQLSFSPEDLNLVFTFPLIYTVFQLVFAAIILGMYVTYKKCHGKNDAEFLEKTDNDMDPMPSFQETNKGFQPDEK

[2] = biological target: T2, Ileal sodium/bile acid cotransporter (Homo sapiens, UniProt Q12908); test: Inhibition of human ASBT expressed in HEK293 cells assessed as inhibition of [3H]-taurocholate uptake after 90 mins by scintillation counting analysis; type: cell-based
T2 sequence (Q12908 whole entry): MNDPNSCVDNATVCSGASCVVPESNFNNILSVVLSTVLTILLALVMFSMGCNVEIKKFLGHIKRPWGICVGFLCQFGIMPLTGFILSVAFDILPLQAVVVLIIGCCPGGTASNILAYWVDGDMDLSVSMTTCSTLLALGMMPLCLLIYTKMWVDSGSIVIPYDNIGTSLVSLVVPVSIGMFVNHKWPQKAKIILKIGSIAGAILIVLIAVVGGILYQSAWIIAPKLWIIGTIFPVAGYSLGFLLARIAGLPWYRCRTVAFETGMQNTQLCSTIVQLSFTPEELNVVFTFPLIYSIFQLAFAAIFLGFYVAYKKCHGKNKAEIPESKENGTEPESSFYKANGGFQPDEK

[3] = Apparent permeability in MDCK cells expressing MDR1 at 3 uM after 60 mins by LC-MS/MS analysis; type: ADME, cell-based, Canis lupus familiaris; conditions: dog
[4] = test system: Mus musculus; test: In vivo inhibition of ASBT in C57BL/6J mouse assessed as increase in fecal bile acid excretion measured for 24 hrs relative to 264W94; type: functional, Feces; design: concentration or dose not given beside the values
[5] = Cmax in Sprague-Dawley rat systemic blood at 10 mg/kg, po; type: ADME, organism-based; design: dose 10 mg/kg, route oral
Outline: (§1)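 Fed male SD rats given a single oral gavage dose of 10 mg/kg. Maximum parent drug concentration measured in portal vein blood and in systemic blood.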

[6] = test system: Mus musculus; test: In vivo inhibition of ASBT in C57BL/6J mouse assessed as increase in fecal bile acid excretion measured for 24 hrs; type: functional; conditions: Feces
[7] = test system: Intestine; test: Metabolic stability in Sprague-Dawley rat intestine assessed as formation of (7R,9R)-7-Butyl-7-ethyl-2-methoxy-5,5-dioxo-9-phenyl-6,7,8,9-tetrahydro-5H-5lambda(6)-thia-8-aza-benzocyclohepten-3-ol at 10 mg/kg, po after 2 to 24 hrs; type: ADME, organism-based; design: dose 10 mg/kg, route oral; conditions: in vivo
[8] = Cmax in Sprague-Dawley rat portal vein blood at 10 mg/kg, po; type: ADME, organism-based; design: dose 10 mg/kg, route oral; outline: as §1
[9] = Drug recovery in Sprague-Dawley rat feces at 10 mg/kg, po; type: ADME, organism-based; design: dose 10 mg/kg, route oral; conditions: read-out: Drug recovery
[10] = biological target: T3, Ileal sodium/bile acid cotransporter (Mus musculus, UniProt P70172); test: Inhibition of mouse ASBT expressed in HEK293 cells assessed as inhibition of [3H]-taurocholate uptake after 90 mins by scintillation counting analysis; type: cell-based
T3 sequence (P70172 whole entry): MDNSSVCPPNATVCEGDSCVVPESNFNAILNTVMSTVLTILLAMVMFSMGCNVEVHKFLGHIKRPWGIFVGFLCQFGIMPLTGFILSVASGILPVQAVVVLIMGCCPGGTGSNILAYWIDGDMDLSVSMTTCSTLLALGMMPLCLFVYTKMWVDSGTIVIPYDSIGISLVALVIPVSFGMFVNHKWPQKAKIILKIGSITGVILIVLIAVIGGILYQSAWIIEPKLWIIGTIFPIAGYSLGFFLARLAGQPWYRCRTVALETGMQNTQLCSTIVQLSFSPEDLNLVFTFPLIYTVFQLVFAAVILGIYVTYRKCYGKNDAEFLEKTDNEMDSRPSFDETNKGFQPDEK

[11] = Stability of the compound by glutathione trapping assay; type: physicochemical
[12] = test system: Rattus norvegicus; test: Antidiabetic activity in portal vein cannulated lean Sprague-Dawley rat assessed as increase in portal vein PYY level at 10 mg/kg, po measured after 3 to 8 hrs; type: functional, organism-based; design: dose 10 mg/kg
[13] = test system: Rattus norvegicus; test: Antidiabetic activity in Zucker diabetic fatty rat assessed as increase in plasma insulin level at 0.05 to 10 mg/kg, po bid for 2 weeks measured on day 14 relative to vehicle-treated control; type: functional, organism-based
Outline: (§2)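 Male ZDF rats, 8 weeks old, dosed orally twice daily for 14 days in two separate studies. Day-14 tail-vein blood sampled for HbA1c and for plasma glucose (nonfasted), insulin and total GLP-1. Compared with vehicle-treated animals, significance at p < 0.05.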

[14] = test system: Rattus norvegicus; test: Antidiabetic activity in Zucker diabetic fatty rat assessed as increase in fecal bile acid excretion at 0.05 to 10 mg/kg, po bid for 2 weeks measured for 24 hrs post last dose relative to vehicle-treated control; type: functional, Feces; conditions: dose mg/kg 0.05-10
[15] = Aqueous solubility of the compound; type: physicochemical; conditions: buffer
[16] = test system: Rattus norvegicus; test: Antidiabetic activity in portal vein cannulated lean Sprague-Dawley rat assessed as increase in portal vein total GLP-1 level at 10 mg/kg, po measured after 3 to 8 hrs; type: functional, organism-based; design: dose 10 mg/kg
[17] = test system: Rattus norvegicus; test: Antidiabetic activity in Zucker diabetic fatty rat assessed as reduction in non-fasted plasma glucose level at 0.05 to 10 mg/kg, po bid for 2 weeks measured on day 14 relative to vehicle-treated control; type: functional; design: scale not given: the % may be the effect or the level left; conditions: dose mg/kg 0.05-10; outline: as §2
[18] = Half life in Sprague-Dawley rat intestine at 10 mg/kg, po; type: ADME, organism-based; design: dose 10 mg/kg, route oral
[19] = test system: Rattus norvegicus; test: Antidiabetic activity in portal vein cannulated lean Sprague-Dawley rat assessed as effect on portal vein GIP level at 10 mg/kg, po measured after 3 to 8 hrs relative to vehicle-treated control; type: functional, organism-based; design: dose 10 mg/kg
[20] = test system: Rattus norvegicus; test: Antidiabetic activity in Zucker diabetic fatty rat assessed as increase in total GLP-1 level at 0.05 to 10 mg/kg, po bid for 2 weeks measured on day 14 relative to vehicle-treated control; type: functional, organism-based; outline: as §2
[21] = test system: Rattus norvegicus; test: Antidiabetic activity in Zucker diabetic fatty rat assessed as reduction in blood HbA1c level at 0.05 to 10 mg/kg, po bid for 2 weeks measured on day 14 relative to vehicle-treated control; type: functional; design: scale not given: the % may be the effect or the level left; conditions: dose mg/kg 0.05-10; outline: as §2
[22] = test system: Rattus norvegicus; test: In vivo inhibition of ASBT in portal vein cannulated lean Sprague-Dawley rat assessed as decrease in portal vein bile acid level at 10 mg/kg, po measured after 1 to 2 hrs relative to vehicle-treated control; type: functional, organism-based; design: dose 10 mg/kg
[23] = test system: Rattus norvegicus; test: Antidiabetic activity in Zucker diabetic fatty rat assessed as reduction in non-fasted plasma glucose level at 0.001 to 10 mg/kg, po bid for 2 weeks measured on day 14 relative to vehicle-treated control; type: functional; design: scale not given: the % may be the effect or the level left; conditions: dose mg/kg 0.001-10; outline: as §2
[24] = Cmax in beagle dog systemic blood at 10 mg/kg, po; type: ADME, organism-based, Canis lupus familiaris; design: dose 10 mg/kg, route oral
Outline: (§3)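 Solution dosed orally to fed SD rats (10 mg/kg), male beagle dogs (10 mg/kg) or cynomolgous monkeys (3 mg/kg). Parent compound measured in systemic circulation; rat lower limit of quantitation 1 ng/mL.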

[25] = Thermal stability of the compound; type: physicochemical
[26] = test system: Cynomolgus monkey; test: Cmax in cynomolgous monkey systemic blood at 3 mg/kg, po; type: ADME, organism-based, Macaca fascicularis; design: dose 3 mg/kg, route oral; conditions: in vivo, BLD = below limit of detection; outline: as §3
[27] = test system: Rattus norvegicus; test: Antidiabetic activity in Zucker diabetic fatty rat assessed as reduction in blood HbA1c level at 0.001 to 10 mg/kg, po bid for 2 weeks measured on day 14 relative to vehicle-treated control; type: functional; design: scale not given: the % may be the effect or the level left; conditions: dose mg/kg 0.001-10; outline: as §2
[28] = test system: Rattus norvegicus; test: Antidiabetic activity in Zucker diabetic fatty rat assessed as increase in total GLP-1 level at 0.001 to 10 mg/kg, po bid for 2 weeks measured on day 14 relative to vehicle-treated control; type: functional, organism-based; outline: as §2
[29] = Aqueous solubility of the compound at pH 7.4; type: physicochemical; conditions: buffer
[30] = test system: Rattus norvegicus; test: Antidiabetic activity in Zucker diabetic fatty rat assessed as increase in plasma insulin level at 0.001 to 10 mg/kg, po bid for 2 weeks measured on day 14 relative to vehicle-treated control; type: functional, organism-based; outline: as §2

| Compound | IC50 [1] [nM] | IC50 [2] [nM] | Papp at 1 h, 3 µM [3] [×10⁻⁶ cm/s] | Efficacy [4] [%] | Cmax [5] [ng/mL] | ED50 [6] [mg/kg] | Cmax [8] [ng/mL] | dose excreted [9] [%] | IC50 [10] [nM] | Activity [13] | fold change (FC) [14] | solubility [15] [µg/mL] | Activity [17] [%] | half-life [18] [h] | Activity [20] | Activity [21] [%] | Stability [25] | also measured |
| --- | --- | --- | --- | --- | --- | --- | --- | --- | --- | --- | --- | --- | --- | --- | --- | --- | --- | --- |
| CCCC[C@]1(CC)CS(=O)(=O)c2cc(OC)c(OC)cc2[C@@H](c2ccccc2)N1 | 22 | 180 | 10.7 | 100 | 19 | 0.13 | 100 | 3 | 3 |  |  |  |  |  |  |  |  | Stability [7]: Unstable |
| CCCC[C@]1(CC)CS(=O)(=O)c2cc(CP(=O)(O)O)c(OC)cc2[C@@H](c2ccccc2)N1 | 0.9 |  | 0.7 | 92 | 3 | 0.12 | 14 | 87 | 0.5 | Active | 7 | ≥ 200 | >50 | > 12 | Active | 1.3 |  | Stability [11]: Unstable; Activity [12]: Active; Activity [16]: Active; Activity [19]: inactive; inhibition [22]: Active |
| CCCC[C@]1(CC)CS(=O)(=O)c2cc(CNC(CC(=O)O)CC(=O)O)c(OC)cc2[C@@H](c2ccccc2)N1 [LINERIXIBAT] | 1.9 | 42 | 0.7 | 94 |  | 0.022 | 4 | 98 | 2.1 |  | 7 | ≥ 200 |  | > 12 |  |  | Stable | Activity [23]: >50%; Cmax [24]: 6 ng/mL; Cmax [26]: BLD; Activity [27]: 1.3%; Activity [28]: Active; solubility [29]: > 7000 µg/mL; Activity [30]: Active |
| CCCC[C@]1(CC)CS(=O)(=O)c2cc(CNCCS(=O)(=O)O)c(OC)cc2[C@@H](c2ccccc2)N1 | 2.3 |  | 1 | 73 |  | 2.7 | 7 | 100 | 0.9 |  |  |  |  | > 12 |  |  |  |  |
| CCCC[C@]1(CC)CS(=O)(=O)c2cc(CNCC(=O)O)c(OC)cc2[C@@H](c2ccccc2)N1 | 0.2 | 4 | 2.7 | 98 | 1 | 0.017 | 27 | 92 | 0.3 | Active | 7 | ≥ 200 | >50 | > 12 | Active | 1.3 | Unstable |  |
